Laboratory results: ChEMBL document CHEMBL4033671, “Synthesis and biological evaluation of N-(carbobenzyloxy)-l-phenylalanine and N-(carbobenzyloxy)-l-aspartic acid-β-benzyl ester derivatives as potent topoisomerase IIα inhibitors” (Bioorg Med Chem, 2017)
pIC50: −log10 of the molar value.

Columns and labels:
[1] = target: T1, DNA topoisomerase 2-alpha (Homo sapiens, UniProt P11388); experiment: Inhibition of human recombinant topoisomerase-2alpha expressed in Escherichia coli assessed as decrease in relaxation of supercoiled DNA pBR322 at 20 uM after 30 mins by ethidium bromide staining-based agarose gel electrophoresis relative to control
Summary of the method: (§1)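 Relaxation of 500 ng supercoiled pBR322 by 1 unit human topoisomerase I or IIα in reaction buffer, with or without compound (100 µM; 20 µM for selected compounds). Incubated 37 °C for 30 min, stopped with 0.77% SDS/77 mM EDTA. Products run on 1% agarose in TBE at 83 V for 60 min, stained 30 min in ethidium bromide (0.5 µg/mL), imaged under UV; percent inhibition recorded.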

[2] = test system: A549; experiment: Antiproliferative activity against human A549 cells after 48 hrs by MTT assay; assay type: functional, cell-based; details: A549, 48 h
Summary of the method: (§2)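 Cells seeded at 5×10⁴ per well, left 12 h, then exposed to serial dilutions (final 0, 5.0, 10.0, 20.0, 40.0, 80.0, 100.0 µM) for 48 h. MTT (5.0 mg/mL stock, 10 µL) added for 4 h, formazan dissolved in DMSO, absorbance read at 490 nm. Inhibition = (1−A_treatment/A_control)×100%; IC50 is the concentration giving 50% growth inhibition. Triplicate wells, at least three independent experiments, mean ± SD.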

[3] = target: T1, DNA topoisomerase 2-alpha; experiment: Inhibition of human recombinant topoisomerase-2alpha expressed in Escherichia coli assessed as decrease in relaxation of supercoiled DNA pBR322 at 100 uM after 30 mins by ethidium bromide staining-based agarose gel electrophoresis relative to control; summary of the method: as §1
[4] = test system: MCF7; experiment: Antiproliferative activity against human MCF7 cells after 48 hrs by MTT assay; assay type: functional, cell-based; details: MCF7, 48 h; summary of the method: as §2
[5] = target: T2, DNA topoisomerase 1 (Homo sapiens) (UniProt P11387); experiment: Inhibition of human recombinant topoisomerase-1 assessed as decrease in relaxation of supercoiled DNA pBR322 at 100 uM after 30 mins by ethidium bromide staining-based agarose gel electrophoresis relative to control; summary of the method: as §1
T2 sequence (whole entry): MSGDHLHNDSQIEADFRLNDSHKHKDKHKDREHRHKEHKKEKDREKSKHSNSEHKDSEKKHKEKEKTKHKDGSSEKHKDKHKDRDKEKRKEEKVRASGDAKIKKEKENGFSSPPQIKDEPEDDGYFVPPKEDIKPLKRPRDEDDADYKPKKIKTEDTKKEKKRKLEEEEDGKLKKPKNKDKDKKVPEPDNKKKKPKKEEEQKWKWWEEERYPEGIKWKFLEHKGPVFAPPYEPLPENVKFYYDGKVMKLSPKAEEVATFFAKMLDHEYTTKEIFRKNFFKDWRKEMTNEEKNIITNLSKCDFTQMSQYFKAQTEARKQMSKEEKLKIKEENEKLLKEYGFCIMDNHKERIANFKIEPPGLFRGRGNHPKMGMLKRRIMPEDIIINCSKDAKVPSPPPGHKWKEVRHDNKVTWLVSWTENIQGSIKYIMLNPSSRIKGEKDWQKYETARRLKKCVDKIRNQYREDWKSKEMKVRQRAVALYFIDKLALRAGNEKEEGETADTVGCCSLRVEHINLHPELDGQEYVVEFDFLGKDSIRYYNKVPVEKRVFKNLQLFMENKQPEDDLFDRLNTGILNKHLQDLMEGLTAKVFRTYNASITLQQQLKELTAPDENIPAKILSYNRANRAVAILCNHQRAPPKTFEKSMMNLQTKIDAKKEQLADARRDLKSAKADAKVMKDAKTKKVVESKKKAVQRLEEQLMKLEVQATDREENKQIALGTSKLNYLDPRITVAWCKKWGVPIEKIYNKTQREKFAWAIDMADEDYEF

[6] = test system: HeLa; experiment: Antiproliferative activity against human HeLa cells after 48 hrs by MTT assay; assay type: functional, cell-based; summary of the method: as §2
[7] = test system: MGC-803; experiment: Antiproliferative activity against human MGC803 cells after 48 hrs by MTT assay; assay type: functional, cell-based; details: MGC-803, 48 h; summary of the method: as §2
[8] = target: T1, DNA topoisomerase 2-alpha; experiment: Inhibition of human recombinant topoisomerase-2alpha expressed in Escherichia coli assessed as decrease in relaxation of supercoiled DNA pBR322 after 30 mins by ethidium bromide staining-based agarose gel electrophoresis; summary of the method: as §1
[9] = target: T2, DNA topoisomerase 1 (Homo sapiens); experiment: Inhibition of human recombinant topoisomerase-1 assessed as decrease in relaxation of supercoiled DNA pBR322 at 20 uM after 30 mins by ethidium bromide staining-based agarose gel electrophoresis relative to control; summary of the method: as §1

T1 sequence (P11388 whole entry): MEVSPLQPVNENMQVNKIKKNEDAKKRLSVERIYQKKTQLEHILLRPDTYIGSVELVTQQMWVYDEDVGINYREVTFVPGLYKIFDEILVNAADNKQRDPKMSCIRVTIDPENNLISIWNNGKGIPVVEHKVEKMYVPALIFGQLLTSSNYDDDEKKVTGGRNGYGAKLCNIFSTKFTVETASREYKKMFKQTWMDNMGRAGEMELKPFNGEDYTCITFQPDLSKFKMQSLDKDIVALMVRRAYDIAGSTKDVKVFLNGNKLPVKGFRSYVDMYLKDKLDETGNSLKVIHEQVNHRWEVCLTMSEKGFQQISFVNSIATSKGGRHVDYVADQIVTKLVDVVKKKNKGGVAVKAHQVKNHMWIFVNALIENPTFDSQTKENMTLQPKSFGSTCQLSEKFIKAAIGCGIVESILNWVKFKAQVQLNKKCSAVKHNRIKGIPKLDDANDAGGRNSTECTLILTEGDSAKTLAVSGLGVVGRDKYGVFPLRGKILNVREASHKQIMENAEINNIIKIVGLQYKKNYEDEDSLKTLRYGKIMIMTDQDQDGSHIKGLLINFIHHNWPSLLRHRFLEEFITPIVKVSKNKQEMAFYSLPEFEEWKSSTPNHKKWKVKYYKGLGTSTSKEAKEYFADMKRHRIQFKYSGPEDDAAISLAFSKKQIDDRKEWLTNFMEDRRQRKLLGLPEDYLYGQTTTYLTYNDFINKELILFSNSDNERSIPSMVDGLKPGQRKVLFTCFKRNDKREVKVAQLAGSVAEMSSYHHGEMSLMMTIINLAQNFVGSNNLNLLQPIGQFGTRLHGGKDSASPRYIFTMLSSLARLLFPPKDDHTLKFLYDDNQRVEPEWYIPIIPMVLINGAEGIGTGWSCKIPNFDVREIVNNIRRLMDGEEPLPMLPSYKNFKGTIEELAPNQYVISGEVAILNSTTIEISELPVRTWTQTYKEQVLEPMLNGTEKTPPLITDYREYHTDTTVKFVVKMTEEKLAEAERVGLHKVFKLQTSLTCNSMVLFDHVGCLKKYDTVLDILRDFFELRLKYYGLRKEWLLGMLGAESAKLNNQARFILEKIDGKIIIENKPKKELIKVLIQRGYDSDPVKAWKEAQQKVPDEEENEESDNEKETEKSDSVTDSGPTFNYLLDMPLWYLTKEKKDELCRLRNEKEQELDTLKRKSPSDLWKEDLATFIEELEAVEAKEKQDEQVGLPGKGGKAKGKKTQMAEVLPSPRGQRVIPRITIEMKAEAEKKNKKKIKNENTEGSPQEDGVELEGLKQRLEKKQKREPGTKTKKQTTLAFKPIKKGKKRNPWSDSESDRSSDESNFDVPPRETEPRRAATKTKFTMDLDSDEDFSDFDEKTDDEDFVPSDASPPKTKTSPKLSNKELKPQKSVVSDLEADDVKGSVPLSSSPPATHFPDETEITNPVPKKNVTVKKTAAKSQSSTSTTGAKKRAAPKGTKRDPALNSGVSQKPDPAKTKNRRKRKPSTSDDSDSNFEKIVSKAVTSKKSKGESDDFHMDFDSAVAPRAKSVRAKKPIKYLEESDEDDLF

| SMILES | inhibition [1] | pIC50 [2] | inhibition [3] | pIC50 [4] | inhibition [5] | pIC50 [6] | pIC50 [7] | pIC50 [8] | inhibition [9] |
| --- | --- | --- | --- | --- | --- | --- | --- | --- | --- |
| CC[C@@]1(O)C(=O)OCc2c1cc1n(c2=O)Cc2cc3ccccc3nc2-1 [CAMPTOTHECIN] | – | 4.87 | – | 4.54 | – | 5.00 | 5.02 | – | – |
| O=C(O)C[C@H](NC(=O)OCc1ccccc1)C(=O)O | – | – | – | – | – | – | – | 4.57 | – |
| CC(=O)OC[C@H](Cc1ccccc1)NC(=O)[C@H](CC(=O)OCc1ccccc1)NC(=O)OCc1ccccc1 | – | < 4.30 | 6.7% | 4.33 | 15% | < 4.30 | < 4.30 | – | -0% |
| O=C(C[C@H](NC(=O)OCc1ccccc1)C(=O)N[C@H](COC(=O)c1ccccc1Cl)Cc1ccccc1)OCc1ccccc1 | – | < 4.30 | 41.4% | < 4.30 | -0% | < 4.30 | < 4.30 | – | – |
| COc1ccc(C(=O)OC[C@H](Cc2ccccc2)NC(=O)[C@H](Cc2ccccc2)NC(=O)OCc2ccccc2)cc1OC | 28.1% | < 4.30 | 83.2% | 4.38 | 5.4% | 4.46 | 4.39 | – | – |
| CCC(=O)OC[C@H](Cc1ccccc1)NC(=O)[C@H](CC(=O)OCc1ccccc1)NC(=O)OCc1ccccc1 | 19.7% | < 4.30 | 63.8% | 4.39 | 45.2% | 4.30 | < 4.30 | – | -0% |
| Cc1ccccc1C(=O)OC[C@H](Cc1ccccc1)NC(=O)[C@H](CC(=O)OCc1ccccc1)NC(=O)OCc1ccccc1 | – | < 4.30 | 28.2% | 4.38 | -0% | 4.35 | < 4.30 | – | – |
| O=C(N[C@@H](Cc1ccccc1)C(=O)N[C@H](COC(=O)c1ccccc1Cl)Cc1ccccc1)OCc1ccccc1 | – | < 4.30 | 4.1% | 4.37 | -0% | < 4.30 | 4.37 | – | – |
| Cc1ccccc1C(=O)OC[C@H](Cc1ccccc1)NC(=O)[C@H](Cc1ccccc1)NC(=O)OCc1ccccc1 | 42.1% | < 4.30 | 62.8% | 4.41 | 7.3% | 4.40 | 4.37 | – | – |

The next lines start with the values.

| inhibition [1] | pIC50 [2] | inhibition [3] | pIC50 [4] | inhibition [5] | pIC50 [6] | pIC50 [7] | pIC50 [8] | inhibition [9] | SMILES |
| --- | --- | --- | --- | --- | --- | --- | --- | --- | --- |
| 45.6% | < 4.30 | 86.1% | < 4.30 | -0% | < 4.30 | < 4.30 | – | – | CCC(=O)OC[C@H](Cc1ccccc1)NC(=O)[C@H](Cc1ccccc1)NC(=O)OCc1ccccc1 |
| – | 4.70 | – | 4.62 | – | 4.80 | 4.68 | – | – | COc1cc([C@@H]2c3cc4c(cc3[C@@H](O[C@@H]3O[C@@H]5CO[C@@H](C)O[C@H]5[C@H](O)[C@H]3O)[C@H]3COC(=O)[C@H]23)OCO4)cc(OC)c1O [ETOPOSIDE] |
| 51.2% | 4.52 | 92.9% | 4.66 | 9.5% | 4.75 | 4.55 | – | – | O=C(C[C@H](NC(=O)OCc1ccccc1)C(=O)N[C@H](COC(=O)c1ccc(Cl)cc1)Cc1ccccc1)OCc1ccccc1 |
| – | 4.37 | 3.2% | 4.44 | -0% | 4.65 | 4.42 | – | – | O=C(N[C@@H](Cc1ccccc1)C(=O)N[C@H](COC(=O)c1ccc(Cl)cc1)Cc1ccccc1)OCc1ccccc1 |
| 20.1% | 4.34 | 68.4% | 4.40 | -0% | 4.55 | 4.49 | – | – | O=C(C[C@H](NC(=O)OCc1ccccc1)C(=O)N[C@H](COC(=O)c1ccccc1)Cc1ccccc1)OCc1ccccc1 |
| 49.8% | 4.32 | 84.6% | 4.55 | 20.2% | 4.40 | 4.37 | – | -0% | COc1ccc(C(=O)OC[C@H](Cc2ccccc2)NC(=O)[C@H](CC(=O)OCc2ccccc2)NC(=O)OCc2ccccc2)cc1OC |
| 25.6% | 4.31 | 75.7% | 4.39 | 29.5% | 4.52 | 4.41 | – | -0% | O=C(N[C@@H](Cc1ccccc1)C(=O)N[C@H](COC(=O)c1ccccc1)Cc1ccccc1)OCc1ccccc1 |
